In ChEMBL document CHEMBL3085668, “α- and β-hydrazino acid-based pseudopeptides inhibit the chymotrypsin-like activity of the eukaryotic 20S proteasome” (Eur J Med Chem, 2013):
The source made the active and inactive calls. The calls are words filed in the database; no cut-off is given here.

Legend:
Oryctolagus cuniculus [1] = species on record: Oryctolagus cuniculus; assay: (§1) Inhibition of chymotrypsin like activity of rabbit 20S proteasome using Suc-LLVY-AMC as substrate after 45 mins
How it was run: (§2)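 Rabbit 20S proteasome (0.3 nM final) incubated with Suc-LLVY-AMC ([…] final) at 37 °C for 45 min in pH 7.5 buffer of 20 mM Tris, 1 mM DTT, 10% glycerol. Chymotrypsin-like activity was followed as substrate hydrolysis (AMC release), with and without test compound. Inhibition was taken relative to the no-compound control.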

[2] = as §1; parameters: species or system Oryctolagus cuniculus; how it was run: as §2
Oryctolagus cuniculus [3] = species on record: Oryctolagus cuniculus; assay: Inhibition of chymotrypsin like activity of rabbit 20S proteasome using Suc-LLVY-AMC as substrate at 100 uM after 45 mins relative to control; how it was run: as §2

Row | Structure (SMILES) | IC50 [2] [µM] | also measured
1 | COc1ccc(C[C@H](N)C(=O)NNC(=O)CC(NNC(=O)OCc2ccccc2)C(F)(F)F)cc1OC (some centres undefined) | – | inhibition (Oryctolagus cuniculus [1]): inactive
2 | COC(=O)[C@H](Cc1ccccc1)NC(=O)CNNC(=O)C(CCCCNC(=O)OCc1ccccc1)NC(=O)Cc1cccc(Oc2ccccc2)c1 (some centres undefined) | 1.1 | –
3 | COC(=O)C(Cc1ccccc1)NC(=O)CCNNC(=O)C(N)CCCCNC(=O)OCc1ccccc1 (centres undefined) | 18.2 | –
4 | COc1cc(CNC(=O)CCNNC(=O)C(CCCCN)NC(=O)Cc2cccc(Oc3ccccc3)c2)cc(OC)c1OC (centres undefined) | 3.3 | –
5 | COC(=O)[C@H](Cc1ccccc1)NC(=O)CNNC(=O)C(CCCCN)NC(=O)Cc1cc(OC)ccc1OC (some centres undefined) | 1 | –
6 | COC(=O)[C@H](Cc1ccccc1)NC(=O)CC(NNC(=O)[C@H](CC(N)=O)NC(=O)OC(C)(C)C)C(F)(F)F (some centres undefined) | – | inhibition (Oryctolagus cuniculus [3]): 30%
7 | COc1ccc(C[C@H](NC(=O)OCC2c3ccccc3-c3ccccc32)C(=O)NNC(=O)CC(NNC(=O)OC(C)(C)C)C(F)(F)F)cc1OC (some centres undefined) | – | inhibition (Oryctolagus cuniculus [1]): inactive
8 | COC(=O)C(Cc1ccccc1)NC(=O)CCNNC(=O)C(CCCCNC(=O)OCc1ccccc1)NC(=O)Cc1cccc(Oc2ccccc2)c1 (centres undefined) | 2.8 | –
9 | COc1cc(CNC(=O)CC(NNC(=O)[C@H](CCCCN)NC(=O)Cc2cccc(Oc3ccccc3)c2)C(F)(F)F)cc(OC)c1OC (some centres undefined) | 6.2 | –
10 | COC(=O)[C@H](Cc1ccccc1)NC(=O)CCNNC(=O)[C@H](CCCCN)NC(=O)Cc1cc(OC)ccc1OC | 8.8 | –
11 | COc1ccc(OC)c(CC(=O)NC(CCCCNC(=O)OC(C)(C)C)C(=O)NNCCC(=O)NCc2cc(OC)c(OC)c(OC)c2)c1 (centres undefined) | 31.4 | –
12 | COc1cc(CNC(=O)CCNNC(=O)[C@H](CCCCNC(=O)OC(C)(C)C)NC(=O)OCC2c3ccccc3-c3ccccc32)cc(OC)c1OC | 6 | –
13 | COC(=O)[C@H](Cc1ccccc1)NC(=O)CCNNC(=O)[C@H](CCCCNC(=O)OCc1ccccc1)NC(=O)Cc1cc(OC)ccc1OC | 3.6 | –
14 | COc1cc(CNC(=O)CC(NNC(=O)[C@H](CCCCNC(=O)OCc2ccccc2)NC(=O)OC(C)(C)C)C(F)(F)F)cc(OC)c1OC (some centres undefined) | – | inhibition (Oryctolagus cuniculus [3]): 35%
15 | COC(=O)[C@H](Cc1ccccc1)NC(=O)CC(NNC(=O)Cc1cc(OC)ccc1OC)C(F)(F)F (some centres undefined) | – | inhibition (Oryctolagus cuniculus [1]): inactive
16 | COC(=O)[C@H](Cc1ccccc1)NC(=O)CC(NNC(=O)[C@H](CC(N)=O)NC(=O)Cc1cc(OC)ccc1OC)C(F)(F)F (some centres undefined) | – | inhibition (Oryctolagus cuniculus [1]): inactive
17 | COC(=O)[C@H](Cc1ccccc1)NC(=O)CC(NNC(=O)[C@H](CCCCN)NC(=O)Cc1cccc(Oc2ccccc2)c1)C(F)(F)F (single isomer, unassigned; diastereomer 2) | 5.9 | –

Row | Structure (SMILES) | IC50 [2] [µM] | also measured
18 | COc1cc(CNC(=O)CC(NNC(=O)[C@H](CC(N)=O)NC(=O)OC(C)(C)C)C(F)(F)F)cc(OC)c1OC (some centres undefined) | – | inhibition (Oryctolagus cuniculus [1]): inactive
19 | COC(=O)[C@H](Cc1ccccc1)NC(=O)CC(NNC(=O)[C@H](CCCCN)NC(=O)Cc1cccc(Oc2ccccc2)c1)C(F)(F)F (single isomer, unassigned; diastereomer 1) | 8.4 | –
20 | COc1ccc(C[C@H](NC(=O)Cc2cccc(Oc3ccccc3)c2)C(=O)NNC(=O)CC(NNC(=O)OC(C)(C)C)C(F)(F)F)cc1OC (some centres undefined) | – | inhibition (Oryctolagus cuniculus [1]): inactive
21 | COc1ccc(OC)c(CC(=O)N[C@@H](CCCCN)C(=O)NNC(CC(=O)NCc2cc(OC)c(OC)c(OC)c2)C(F)(F)F)c1 (some centres undefined) | 97 | –
22 | COC(=O)[C@H](Cc1ccccc1)NC(=O)CC(NNC(=O)[C@H](CCCCN)NC(=O)Cc1cc(OC)ccc1OC)C(F)(F)F (some centres undefined) | 5.9 | –
23 | COC(=O)C(Cc1ccccc1)NC(=O)CCNNC(=O)C(CCCCNC(=O)OCc1ccccc1)NC(=O)OC(C)(C)C (centres undefined) | 48.5 | –
24 | COC(=O)[C@H](Cc1ccccc1)NC(=O)CNNC(=O)C(CCCCNC(=O)OCc1ccccc1)NC(=O)Cc1cc(OC)ccc1OC (some centres undefined) | 7.1 | –
25 | COC(=O)[C@H](Cc1ccccc1)NC(=O)CNNC(=O)C(CCCCN)NC(=O)Cc1cccc(Oc2ccccc2)c1 (some centres undefined) | 0.7 | –
26 | COc1ccc(C[C@H](NC(=O)OCC2c3ccccc3-c3ccccc32)C(=O)NNC(=O)CC(NNC(=O)OCc2ccccc2)C(F)(F)F)cc1OC (some centres undefined) | – | fold change (FC) (Oryctolagus cuniculus [3]): 3.6
27 | COc1ccc(C[C@H](NC(=O)Cc2cccc(Oc3ccccc3)c2)C(=O)NNC(=O)CC(NNC(=O)OCc2ccccc2)C(F)(F)F)cc1OC (some centres undefined) | – | inhibition (Oryctolagus cuniculus [1]): inactive
28 | COc1ccc(OC)c(CC(=O)NC(CCCCN)C(=O)NNCCC(=O)NCc2cc(OC)c(OC)c(OC)c2)c1 (centres undefined) | 11.8 | –
29 | COC(=O)[C@H](Cc1ccccc1)NC(=O)CC(NNC(=O)[C@H](CCCCNC(=O)OCc1ccccc1)NC(=O)Cc1cc(OC)ccc1OC)C(F)(F)F (some centres undefined) | – | inhibition (Oryctolagus cuniculus [3]): 30%
30 | COC(=O)[C@H](Cc1ccccc1)NC(=O)CNNC(=O)C(CCCCNC(=O)OCc1ccccc1)NC(=O)OC(C)(C)C (some centres undefined) | 11.8 | –
31 | COc1cc(CNC(=O)CCNNC(=O)C(CCCCNC(=O)OC(C)(C)C)NC(=O)Cc2cccc(Oc3ccccc3)c2)cc(OC)c1OC (centres undefined) | 4.7 | –
32 | COc1cc(CNC(=O)CC(NNC(=O)[C@@H](N)CCCCNC(=O)OCc2ccccc2)C(F)(F)F)cc(OC)c1OC (some centres undefined) | 10.1 | –
33 | COC(=O)C(Cc1ccccc1)NC(=O)CCNNC(=O)C(CCCCN)NC(=O)Cc1cccc(Oc2ccccc2)c1 (centres undefined) | 1.4 | –
34 | COc1ccc(OC)c(CC(=O)N[C@@H](CCCCNC(=O)OCc2ccccc2)C(=O)NNC(CC(=O)NCc2cc(OC)c(OC)c(OC)c2)C(F)(F)F)c1 (some centres undefined) | – | inhibition (Oryctolagus cuniculus [1]): inactive
